ChEMBL document CHEMBL4715780, “Biological evaluation of tetracationic compounds based on two 1,4-diazabicyclo[2.2.2]octane moieties connected by different linkers” (Bioorg Med Chem, 2016)

Legend:
Pseudomonas aeruginosa [1] = experiment: Bactericidal activity against Pseudomonas aeruginosa ATCC 9027 assessed as colony forming unit at 2.5 ug/ml measured at 2 hrs by time kill assay (reference value: 3.6 x 10^5 CFU/ml); format: functional; details: dose 2.5 µg/ml
Outline: (§1)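 Overnight Pseudomonas aeruginosa culture adjusted in Mueller–Hinton broth to about 2.5 × 10⁵ CFU/mL. Compound added at 2.5, 5 or 10 µg/mL, then incubated at 37 °C with shaking (580 rpm) for 22 h. Viable colonies counted on plates at 2, 4, 6, 8 and 22 h. Quantification limit 100 CFU/mL; triplicate.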

Pseudomonas aeruginosa [2] = experiment: Bactericidal activity against Pseudomonas aeruginosa ATCC 9027 assessed as reduction in colony forming unit at 10 ug/ml measured at 22 hrs by time kill assay relative to control; format: functional; set-up: scale not given: the % may be the effect or the level left; details: dose 10 µg/ml; outline: as §1
Pseudomonas aeruginosa [3] = experiment: Bactericidal activity against Pseudomonas aeruginosa ATCC 9027 assessed as colony forming unit at 2.5 ug/ml measured at 6 hrs by time kill assay (reference value: 10^8 CFU/ml); format: functional; details: dose 2.5 µg/ml; outline: as §1
Pseudomonas aeruginosa [4] = experiment: Bactericidal activity against Pseudomonas aeruginosa ATCC 9027 assessed as reduction in colony forming unit at 5 ug/ml measured at 2 hrs by time kill assay relative to control; format: functional; set-up: scale not given: the % may be the effect or the level left; details: dose 5 µg/ml; outline: as §1
Proteus vulgaris [5] = experiment: Antibacterial activity against Proteus vulgaris ATCC 6380 assessed as bacterial growth inhibition by CLSI protocol based serial microdilution method; format: functional
Escherichia coli = experiment: Antibacterial activity against Escherichia coli ATCC 25922 assessed as concentration required to inhibit visible growth by CLSI protocol based serial microdilution method; format: functional
Staphylococcus aureus [6] = experiment: Antibacterial activity against methicillin-resistant Staphylococcus aureus CEMTC 707 assessed as concentration required to inhibit visible growth by CLSI protocol based serial microdilution method; format: functional
Staphylococcus aureus [7] = experiment: Antibacterial activity against methicillin-resistant Staphylococcus aureus CEMTC 1733 assessed as bacterial growth inhibition by CLSI protocol based serial microdilution method; format: functional
Pseudomonas aeruginosa [8] = experiment: Bactericidal activity against Pseudomonas aeruginosa ATCC 9027 assessed as colony forming unit at 2.5 ug/ml measured at 4 hrs by time kill assay (reference value: 1.2 x 10^7 CFU/ml); format: functional; details: dose 2.5 µg/ml; outline: as §1
[9] = Cytotoxicity against human MCF7 cells assessed as reduction in cell viability measured after 24 hrs by MTT assay; format: cell-based
Outline: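 HEK293T or MCF-7 cells in IMDM with 10% FBS, seeded at 20,000 per well and grown overnight. Compounds at […] in fresh medium for 24 h at 37 °C, 5% CO₂. MTT then added for 4 h, precipitate dissolved overnight in SDS-HCl, absorbance read at 570 nm. Viability expressed relative to untreated cells, giving CC₅₀. Duplicate wells, at least two independent repeats.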

Pseudomonas aeruginosa [10] = experiment: Bactericidal activity against Pseudomonas aeruginosa ATCC 9027 assessed as colony forming unit at 10 ug/ml measured at 22 hrs by time kill assay (reference value: 1.7 x 10^9 CFU/ml); format: functional; details: dose 10 µg/ml; outline: as §1
Pseudomonas aeruginosa [11] = experiment: Bactericidal activity against Pseudomonas aeruginosa ATCC 9027 assessed as reduction in colony forming unit at 10 ug/ml measured at 6 hrs by time kill assay relative to control; format: functional; set-up: scale not given: the % may be the effect or the level left; details: dose 10 µg/ml; outline: as §1
Pseudomonas aeruginosa [12] = experiment: Bactericidal activity against Pseudomonas aeruginosa ATCC 9027 assessed as colony forming unit at 2.5 ug/ml measured at 8 hrs by time kill assay (reference value: 2.7 x 10^8 CFU/ml); format: functional; details: dose 2.5 µg/ml; outline: as §1
Salmonella typhimurium = experiment: Antibacterial activity against Salmonella enterica ATCC 14028 assessed as concentration required to inhibit visible growth by CLSI protocol based serial microdilution method; format: functional, Salmonella enterica subsp. enterica serovar Typhimurium
Citrobacter freundii = experiment: Antibacterial activity against Citrobacter freundii ATCC 8090 assessed as concentration required to inhibit visible growth by CLSI protocol based serial microdilution method; format: functional
Pseudomonas aeruginosa [13] = experiment: Bactericidal activity against Pseudomonas aeruginosa ATCC 9027 assessed as reduction in colony forming unit at 2.5 ug/ml measured at 4 hrs by time kill assay relative to control; format: functional; set-up: scale not given: the % may be the effect or the level left; details: dose 2.5 µg/ml; outline: as §1
Pseudomonas aeruginosa [14] = experiment: Bactericidal activity against Pseudomonas aeruginosa ATCC 9027 assessed as colony forming unit at 10 ug/ml measured at 8 hrs by time kill assay (reference value: 2.7 x 10^8 CFU/ml); format: functional; details: dose 10 µg/ml; outline: as §1
[15] = Selectivity index, ratio of CC50 for HEK293T cells assessed as reduction in cell viability measured after 24 hrs by MTT assay to MIC for Staphylococcus aureus ATCC 25923 assessed as bacterial growth inhibition by CLSI protocol based serial microdilution method; format: toxicity; details: human, read-out: Selectivity Index
Pseudomonas aeruginosa [16] = experiment: Bactericidal activity against Pseudomonas aeruginosa ATCC 9027 assessed as reduction in colony forming unit at 10 ug/ml measured at 2 hrs by time kill assay relative to control; format: functional; set-up: scale not given: the % may be the effect or the level left; details: dose 10 µg/ml; outline: as §1
Staphylococcus aureus [17] = experiment: Antibacterial activity against methicillin-resistant Staphylococcus aureus CEMTC 1850 assessed as concentration required to inhibit visible growth by CLSI protocol based serial microdilution method; format: functional
[18] = Selectivity index, ratio of CC50 for HEK293T cells assessed as reduction in cell viability measured after 24 hrs by MTT assay to MIC for Enterococcus faecalis ATCC 51299 assessed as bacterial growth inhibition by CLSI protocol based serial microdilution method; format: toxicity; details: human, read-out: Selectivity Index
Staphylococcus aureus [19] = experiment: Bactericidal activity against […] Staphylococcus aureus ATCC 25923 assessed as colony forming unit at 5 ug/ml measured at 2 hrs by time kill assay (reference value: 10^6 CFU/ml); format: functional; details: dose 5 µg/ml
Outline: (§2)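 S. aureus overnight culture was adjusted in MHB to ~8 × 10⁵ CFU/mL. Compound was added and the mixture incubated at 37 °C with shaking (580 rpm) for 22 h. Aliquots were plated for colony counts at 2, 4, 6, 8 and 22 h, with a quantification limit of 100 CFU/mL. Runs were done in triplicate.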

Staphylococcus aureus [20] = experiment: Antibacterial activity against […] Staphylococcus aureus ATCC 25923 assessed as concentration required to inhibit visible growth by CLSI protocol based serial microdilution method; format: functional
[21] = Selectivity index, ratio of CC50 for MDCK cells to EC50 for Influenza A virus (A/Puerto Rico/8/34 (H1N1)) infected in MDCK cells; format: toxicity, cell-based; details: dog, read-out: Ratio CC50/EC50
Outline: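 Ratio of CC₅₀ to EC₅₀, both in MDCK cells, with cytotoxicity run in parallel with the antiviral assay. EC₅₀ is the concentration halving virus production (0.3 log₁₀ EID₅₀ titre drop). It was obtained after 1 h compound pre-incubation, infection, 48 h at 37 °C, and hemagglutination read-out with 1% chicken erythrocytes.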

Pseudomonas aeruginosa [22] = experiment: Bactericidal activity against Pseudomonas aeruginosa ATCC 9027 assessed as colony forming unit at 10 ug/ml measured at 2 hrs by time kill assay (reference value: 3.6 x 10^5 CFU/ml); format: functional; details: dose 10 µg/ml; outline: as §1
Staphylococcus aureus [23] = experiment: Bactericidal activity against […] Staphylococcus aureus ATCC 25923 assessed as colony forming unit at 1.25 ug/ml measured at 2 hrs by time kill assay (reference value: 10^6 CFU/ml); format: functional; details: dose 1.25 µg/ml; outline: as §2
Proteus vulgaris [24] = experiment: Antibacterial activity against Proteus vulgaris ATCC 6380 assessed as concentration required to inhibit visible growth by CLSI protocol based serial microdilution method; format: functional
Pseudomonas aeruginosa [25] = experiment: Bactericidal activity against Pseudomonas aeruginosa ATCC 9027 assessed as colony forming unit at 5 ug/ml measured at 8 hrs by time kill assay (reference value: 2.7 x 10^8 CFU/ml); format: functional; details: dose 5 µg/ml; outline: as §1

SMILES | Activity (Pseudomonas aeruginosa [1]) | Activity (Pseudomonas aeruginosa [2]) | Activity (Pseudomonas aeruginosa [3]) | Activity (Pseudomonas aeruginosa [4]) | MIC (Proteus vulgaris [5]) | MBC (Escherichia coli) | MBC (Staphylococcus aureus [6]) | MIC (Staphylococcus aureus [7]) | Activity (Pseudomonas aeruginosa [8]) | CC50 at 24 h [9] | Activity (Pseudomonas aeruginosa [10]) | Activity (Pseudomonas aeruginosa [11]) | Activity (Pseudomonas aeruginosa [12]) | MBC (Salmonella typhimurium) | MBC (Citrobacter freundii) | Activity (Pseudomonas aeruginosa [13]) | Activity (Pseudomonas aeruginosa [14]) | selectivity ratio at 24 h [15] | Activity (Pseudomonas aeruginosa [16]) | MBC (Staphylococcus aureus [17]) | further results
CCCCCCCCCCCC[N+]12CC[N+](Cc3ccccc3C[N+]34CC[N+](CCCCCCCCCCCC)(CC3)CC4)(CC1)CC2 | 6800 CFU/ml | >=99.9% | <100 CFU/ml | >=99.9% | 100 µg/mL | 3.1 µg/mL | 1 µg/mL | 1 µg/mL | 1300 CFU/ml | 4 µg/mL | <100 CFU/ml | >=99.9% | 300 CFU/ml | 3.1 µg/mL | 1.6 µg/mL | >=99.9% | <100 CFU/ml | 7 | ≥ 99.9% | 1 µg/mL | selectivity ratio at 24 h [18]: 5; Activity (Staphylococcus aureus [19]): <100 CFU/ml; MBC (Staphylococcus aureus [20]): 1.2 µg/mL; selectivity ratio [21]: 2; Activity (Pseudomonas aeruginosa [22]): <100 CFU/ml; Activity (Staphylococcus aureus [23]): <670 CFU/ml; MBC (Proteus vulgaris [24]): > 100 µg/mL; Activity (Pseudomonas aeruginosa [25]): <100 CFU/ml
CCCCCCCCCCCC[N+]12CC[N+](CCC[N+]34CC[N+](CCCCCCCCCCCC)(CC3)CC4)(CC1)CC2 | 330 CFU/ml | >=99.9% | <100 CFU/ml | >=99.9% | 100 µg/mL | 3.1 µg/mL | 1 µg/mL | 1 µg/mL | <100 CFU/ml | 5 µg/mL | <100 CFU/ml | >=99.9% | <100 CFU/ml | 3.1 µg/mL | 3.1 µg/mL | >=99.9% | <100 CFU/ml | 22 | >=99.9% | 1 µg/mL | selectivity ratio at 24 h [18]: 4; Activity (Staphylococcus aureus [19]): <100 CFU/ml; MBC (Staphylococcus aureus [20]): 1.2 µg/mL; selectivity ratio [21]: 7; Activity (Pseudomonas aeruginosa [22]): <100 CFU/ml; Activity (Staphylococcus aureus [23]): <100 CFU/ml; MBC (Proteus vulgaris [24]): > 100 µg/mL; Activity (Pseudomonas aeruginosa [25]): <100 CFU/ml
